Source: ChEMBL document CHEMBL1135750, “Phenoxyphenyl sulfone N-formylhydroxylamines (retrohydroxamates) as potent, selective, orally bioavailable matrix metalloproteinase inhibitors” (J Med Chem, 2002)

What was measured:
[1] = target: 72 kDa type IV collagenase (Homo sapiens, UniProt P08253); experiment: In vitro selective inhibition against matrix metalloprotease-2 (MMP-2) using fluorimetric assay
[2] = target: Matrix metalloproteinase-9 (Homo sapiens, UniProt P14780); experiment: In vitro selective inhibition against Matrix metalloprotease-9 (MMP-9) using fluorimetric assay
Interstitial collagenase = target: T1, Interstitial collagenase (Homo sapiens, UniProt P03956); experiment: In vitro selective inhibition against matrix metalloprotease-1 (MMP-1) using a fluorimetric assay
T1 sequence (P03956 whole entry): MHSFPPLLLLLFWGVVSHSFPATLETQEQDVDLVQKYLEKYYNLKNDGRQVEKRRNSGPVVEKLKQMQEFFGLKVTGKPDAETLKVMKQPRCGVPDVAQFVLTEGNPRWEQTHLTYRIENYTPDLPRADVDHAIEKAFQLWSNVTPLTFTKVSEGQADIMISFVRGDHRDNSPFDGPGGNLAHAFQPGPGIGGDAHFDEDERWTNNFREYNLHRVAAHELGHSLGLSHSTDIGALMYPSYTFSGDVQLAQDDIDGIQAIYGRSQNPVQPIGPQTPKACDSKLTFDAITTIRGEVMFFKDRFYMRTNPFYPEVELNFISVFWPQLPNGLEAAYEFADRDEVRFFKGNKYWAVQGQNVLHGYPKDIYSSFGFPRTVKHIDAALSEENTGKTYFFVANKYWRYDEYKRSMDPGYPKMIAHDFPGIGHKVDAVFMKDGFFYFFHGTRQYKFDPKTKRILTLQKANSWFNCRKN

[3] = AUC in monkey; format: ADME; design: concentration or dose not given beside the values; settings: simiiformes, plasma
[4] = Half life measured as t1/2 in hours after iv administration in cynomolgus monkey; format: ADME, organism-based, Macaca fascicularis; settings: in vivo
[5] = Area under the curve (AUC) after 3 mg/kg peroral administration in cynomolgus monkey; format: ADME, organism-based, Macaca fascicularis; design: dose 3 mg/kg, route oral; settings: in vivo, po
In short: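 Single oral dose of 3 mpk in cynomolgus monkeys, two animals per compound. Oral exposure is reported as AUC in μM·h.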

THP-1 = experiment: Selective inhibition of the cellular TNF alpha release from LPS-stimulated THP-1 cells; format: functional, cell-based; settings: Homo sapiens
Neutrophil collagenase = Neutrophil collagenase (Homo sapiens, UniProt P22894); experiment: Inhibition of Matrix metalloprotease-8 (MMP-8) in fluorimetric assay
Matrilysin = target: T2, Matrilysin (Homo sapiens, UniProt P09237); experiment: Inhibition of Matrix metalloprotease-7 (MMP-7) in fluorimetric assay
T2 sequence (P09237 whole entry): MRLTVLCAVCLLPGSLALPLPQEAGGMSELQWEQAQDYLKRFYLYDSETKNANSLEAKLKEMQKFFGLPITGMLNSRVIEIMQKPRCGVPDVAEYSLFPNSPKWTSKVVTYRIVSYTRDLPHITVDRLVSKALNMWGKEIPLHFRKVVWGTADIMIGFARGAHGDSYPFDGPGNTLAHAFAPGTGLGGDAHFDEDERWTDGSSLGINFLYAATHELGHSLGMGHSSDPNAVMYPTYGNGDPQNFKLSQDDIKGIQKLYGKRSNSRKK

Chain of 72 kDa type IV collagenase (P08253 whole entry): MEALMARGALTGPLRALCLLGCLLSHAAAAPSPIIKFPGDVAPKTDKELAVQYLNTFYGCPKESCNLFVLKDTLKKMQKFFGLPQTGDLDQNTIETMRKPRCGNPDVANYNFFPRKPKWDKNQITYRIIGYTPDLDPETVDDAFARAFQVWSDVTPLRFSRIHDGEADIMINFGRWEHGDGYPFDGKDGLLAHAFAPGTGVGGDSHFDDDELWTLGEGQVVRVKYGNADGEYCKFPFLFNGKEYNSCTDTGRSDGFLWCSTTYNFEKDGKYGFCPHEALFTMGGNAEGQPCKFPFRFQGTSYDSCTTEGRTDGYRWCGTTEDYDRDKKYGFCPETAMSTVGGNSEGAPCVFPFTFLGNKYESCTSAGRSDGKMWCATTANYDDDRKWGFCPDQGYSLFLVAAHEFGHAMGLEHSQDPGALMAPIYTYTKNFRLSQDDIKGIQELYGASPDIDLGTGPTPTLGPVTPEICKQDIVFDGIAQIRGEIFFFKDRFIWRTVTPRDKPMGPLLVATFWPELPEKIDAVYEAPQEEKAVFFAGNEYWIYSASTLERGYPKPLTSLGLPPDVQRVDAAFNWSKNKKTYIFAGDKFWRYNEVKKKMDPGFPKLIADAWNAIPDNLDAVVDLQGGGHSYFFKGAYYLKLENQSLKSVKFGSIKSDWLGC
Chain of Matrix metalloproteinase-9 (P14780 whole entry): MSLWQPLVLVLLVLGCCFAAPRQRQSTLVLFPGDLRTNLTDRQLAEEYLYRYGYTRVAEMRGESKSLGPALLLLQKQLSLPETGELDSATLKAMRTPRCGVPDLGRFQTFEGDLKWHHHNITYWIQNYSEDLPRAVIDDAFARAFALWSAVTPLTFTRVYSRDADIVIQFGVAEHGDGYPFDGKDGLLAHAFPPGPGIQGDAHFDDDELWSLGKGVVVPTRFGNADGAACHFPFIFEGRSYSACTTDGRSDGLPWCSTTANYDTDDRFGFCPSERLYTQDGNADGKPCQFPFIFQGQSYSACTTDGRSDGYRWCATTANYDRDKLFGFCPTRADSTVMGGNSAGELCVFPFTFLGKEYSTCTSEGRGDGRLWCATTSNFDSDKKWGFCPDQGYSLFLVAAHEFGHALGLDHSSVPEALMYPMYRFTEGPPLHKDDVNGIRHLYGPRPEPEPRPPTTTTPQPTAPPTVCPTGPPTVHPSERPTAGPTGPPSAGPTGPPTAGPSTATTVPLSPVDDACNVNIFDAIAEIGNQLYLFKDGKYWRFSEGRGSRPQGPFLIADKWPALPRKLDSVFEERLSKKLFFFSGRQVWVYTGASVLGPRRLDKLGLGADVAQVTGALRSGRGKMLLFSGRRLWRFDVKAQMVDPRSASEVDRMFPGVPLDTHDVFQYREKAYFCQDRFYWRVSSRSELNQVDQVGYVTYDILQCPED
Chain of Neutrophil collagenase (P22894 whole entry): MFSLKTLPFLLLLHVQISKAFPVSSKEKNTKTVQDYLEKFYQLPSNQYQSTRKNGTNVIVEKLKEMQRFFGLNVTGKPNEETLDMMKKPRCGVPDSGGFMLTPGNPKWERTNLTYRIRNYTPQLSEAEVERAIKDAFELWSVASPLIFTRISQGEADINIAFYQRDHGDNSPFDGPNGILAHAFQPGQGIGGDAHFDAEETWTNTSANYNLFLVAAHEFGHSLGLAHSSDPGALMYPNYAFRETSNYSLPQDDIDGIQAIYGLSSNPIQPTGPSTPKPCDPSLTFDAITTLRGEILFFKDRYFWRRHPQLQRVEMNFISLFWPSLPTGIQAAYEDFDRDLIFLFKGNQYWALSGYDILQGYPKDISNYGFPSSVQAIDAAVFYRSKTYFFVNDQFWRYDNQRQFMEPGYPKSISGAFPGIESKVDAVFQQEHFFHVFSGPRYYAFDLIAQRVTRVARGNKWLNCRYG

IC50 [1]	IC50 [2]	IC50 (Interstitial collagenase)	AUC [3]	half-life [4]	AUC [5]	IC50 (THP-1)	IC50 (Neutrophil collagenase)	IC50 (Matrilysin)	SMILES
0.098 nM	7.2 nM	6600 nM	4 µM·h						CN(C)S(=O)(=O)CC(CS(=O)(=O)c1ccc(Oc2ccc(OC(F)(F)F)cc2)cc1)N(O)C=O (configuration not stated)
0.93 nM	3.9 nM	990 nM	1 µM·h						CC1(C)NC(=O)N(CC(CS(=O)(=O)c2ccc(Oc3ccc(C#N)cc3)cc2)N(O)C=O)C1=O (configuration not stated)
1.9 nM	2 nM	8000 nM	24 µM·h						CS(=O)(=O)N1CCC[C@H]1[C@@H](CS(=O)(=O)c1ccc(Oc2ccc(OC(F)(F)F)cc2)cc1)N(O)C=O
1.8 nM		> 50000 nM	1 µM·h	0.7 h					CN1C(=O)N(CC(CS(=O)(=O)c2ccc(Oc3ccc(OC(F)(F)F)cc3)cc2)N(O)C=O)C(=O)C1(C)C (configuration not stated)
260 nM	480 nM	> 50000 nM							CC1(C)OC[C@@H]([C@@H](CS(=O)(=O)c2ccc(Oc3ccc(OC(F)(F)F)cc3)cc2)N(O)C=O)O1 (stereo in doubt; 19x)
0.45 nM	10 nM		4 µM·h	3.4 h					CC1(C)NC(=O)N(CC(CS(=O)(=O)c2ccc(-c3ccc(C(F)(F)F)cc3)cc2)N(O)C=O)C1=O (configuration not stated)
9.5 nM	12 nM	> 50000 nM							Cn1c(C(CS(=O)(=O)c2ccc(Oc3ccc(OC(F)(F)F)cc3)cc2)N(O)C=O)cc2ccccc21 (configuration not stated)
0.72 nM	1.4 nM	280 nM	13 µM·h	11.7 h					CN1C(=O)N(CC(CS(=O)(=O)c2ccc(Oc3ccc(Cl)cc3)cc2)N(O)C=O)C(=O)C1(C)C (configuration not stated)
0.57 nM	1.7 nM	> 50000 nM	10 µM·h	1.4 h					O=CN(O)C(CCN1CCOCC1)CS(=O)(=O)c1ccc(Oc2ccc(OC(F)(F)F)cc2)cc1 (configuration not stated)
0.86 nM	0.34 nM	82 nM	5 µM·h						CC1(C)NC(=O)N(CC(CS(=O)(=O)c2ccc(-c3ccc(OC(F)(F)F)cc3)cc2)N(O)C=O)C1=O (configuration not stated)
0.35 nM	0.26 nM			1 h					O=CN(O)C(CO)CS(=O)(=O)c1ccc(Oc2ccc(OC(F)(F)F)cc2)cc1 (configuration not stated)
34 nM	0.98 nM	> 50000 nM							COC(=O)c1ccc(CCC(CS(=O)(=O)c2ccc(Oc3ccc(OC(F)(F)F)cc3)cc2)N(O)C=O)cc1 (configuration not stated)
25 nM	1.4 nM	> 50000 nM							CC1(C)OC[C@H]([C@@H](CS(=O)(=O)c2ccc(Oc3ccc(OC(F)(F)F)cc3)cc2)N(O)C=O)O1 (stereo in doubt; 19w)
0.42 nM	2 nM	> 50000 nM			28 µM·h				O=CN(O)C(CS(=O)(=O)c1ccc(Oc2ccc(OC(F)(F)F)cc2)cc1)C1CCC2(CC1)OCCO2 (configuration not stated)
7.4 nM	4.1 nM	> 50000 nM							O=CN(O)C(CS(=O)(=O)c1ccc(Oc2ccc(OC(F)(F)F)cc2)cc1)c1ccccc1 (configuration not stated)
1.7 nM	2.2 nM	> 50000 nM	1 µM·h						O=CN(O)C(CS(=O)(=O)c1ccc(Oc2ccc(OC(F)(F)F)cc2)cc1)c1ccccn1 (configuration not stated)
12 nM	1.7 nM	2000 nM							CN(CC(CS(=O)(=O)c1ccc(Oc2ccc(OC(F)(F)F)cc2)cc1)N(O)C=O)S(C)(=O)=O (configuration not stated)
0.53 nM	0.53 nM	> 50000 nM	16 µM·h						O=CN(O)C(CCc1ccc(C(=O)O)cc1)CS(=O)(=O)c1ccc(Oc2ccc(OC(F)(F)F)cc2)cc1 (configuration not stated)
1.4 nM	1.8 nM	2500 nM							CN1C(=O)N(CC(CS(=O)(=O)c2ccc(Oc3ccc(C#N)cc3)cc2)N(O)C=O)C(=O)C1(C)C (configuration not stated)
0.34 nM	4.1 nM	36 nM		1.1 h					CC1(C)NC(=O)N(CC(CS(=O)(=O)c2ccc(-c3ccc(C#N)cc3)cc2)N(O)C=O)C1=O (configuration not stated)
62 nM	37 nM	> 50000 nM							O=CN(O)C(CS(=O)(=O)c1ccc(Oc2ccc(OC(F)(F)F)cc2)cc1)c1ccc(C(F)(F)F)cc1 (configuration not stated)
0.61 nM	0.32 nM	> 50000 nM	26 µM·h						O=CN(O)C(CS(=O)(=O)c1ccc(Oc2ccc(OC(F)(F)F)cc2)cc1)C1CCCO1 (configuration not stated)

IC50 [1]	IC50 [2]	IC50 (Interstitial collagenase)	AUC [3]	half-life [4]	AUC [5]	IC50 (THP-1)	IC50 (Neutrophil collagenase)	IC50 (Matrilysin)	SMILES
1.3 nM	0.9 nM	5200 nM	3 µM·h	2.2 h					CN(C)CC(CS(=O)(=O)c1ccc(Oc2ccc(OC(F)(F)F)cc2)cc1)N(O)C=O (configuration not stated)
0.44 nM	0.3 nM	> 50000 nM							O=CN(O)C(COCCO)CS(=O)(=O)c1ccc(Oc2ccc(OC(F)(F)F)cc2)cc1 (configuration not stated)
1.5 nM	5.5 nM	> 50000 nM	2 µM·h						CC1(C)OCC(C[C@@H](CS(=O)(=O)c2ccc(Oc3ccc(OC(F)(F)F)cc3)cc2)N(O)C=O)O1 (some centres not stated)
6.3 nM	2.3 nM	> 50000 nM							CC1(C)OC[C@@H]([C@@H](CS(=O)(=O)c2ccc(Oc3ccc(OC(F)(F)F)cc3)cc2)N(O)C=O)O1 (stereo in doubt; 19v)
2.6 nM	2 nM	> 50000 nM		8.6 h					O=CN(O)C(CCC(=O)N1CCOCC1)CS(=O)(=O)c1ccc(Oc2ccc(OC(F)(F)F)cc2)cc1 (configuration not stated)
						8600 nM	0.54 nM	72 nM	CC1(C)SCCN(S(=O)(=O)c2ccc(Oc3ccncc3)cc2)[C@H]1C(=O)NO [PRINOMASTAT]
0.35 nM	0.91 nM	78 nM		0.5 h					CC1(C)NC(=O)N(CC(CS(=O)(=O)c2ccc(-c3cccc(CC#N)c3)cc2)N(O)C=O)C1=O (configuration not stated)
						2100 nM			CNC(=O)[C@@H](NC(=O)[C@H](CC(C)C)[C@H](O)C(=O)NO)C(C)(C)C
0.33 nM	0.79 nM	> 50000 nM	41 µM·h						CS(=O)(=O)N1CCN(CCC(CS(=O)(=O)c2ccc(Oc3ccc(OC(F)(F)F)cc3)cc2)N(O)C=O)CC1 (configuration not stated)
2.4 nM	6.2 nM	240 nM							CCCCOc1ccc(-c2ccc(S(=O)(=O)CC(CN3C(=O)NC(C)(C)C3=O)N(O)C=O)cc2)cc1 (configuration not stated)
20 nM	1.1 nM	8300 nM	5 µM·h						CCC1(CC)OCC([C@@H](CS(=O)(=O)c2ccc(Oc3ccc(OC(F)(F)F)cc3)cc2)N(O)C=O)O1 (some centres not stated)
0.39 nM	0.86 nM	2500 nM	3 µM·h						O=CN(O)C(CS(=O)(=O)c1ccc(Oc2ccc(OC(F)(F)F)cc2)cc1)CS(=O)(=O)N1CCOCC1 (configuration not stated)
2.4 nM	0.9 nM	> 50000 nM							COCC(CS(=O)(=O)c1ccc(Oc2ccc(OC(F)(F)F)cc2)cc1)N(O)C=O (configuration not stated)
0.36 nM	0.092 nM	> 50000 nM	3 µM·h						O=CN(O)C(CS(=O)(=O)c1ccc(Oc2ccc(OC(F)(F)F)cc2)cc1)[C@H](O)CO (some centres not stated)
3.6 nM	9.7 nM	6700 nM							O=CN(O)C(CSc1cccs1)CS(=O)(=O)c1ccc(Oc2ccc(OC(F)(F)F)cc2)cc1 (configuration not stated)
0.32 nM	0.96 nM	90 nM	17 µM·h	5.6 h					CC1(C)NC(=O)N(CC(CS(=O)(=O)c2ccc(Oc3ccc(Cl)cc3)cc2)N(O)C=O)C1=O (configuration not stated)
0.67 nM	1.1 nM	2.9 nM							CSc1ccc(-c2ccc(S(=O)(=O)CC(CN3C(=O)NC(C)(C)C3=O)N(O)C=O)cc2)cc1 (configuration not stated)
2.8 nM	0.49 nM	> 50000 nM	8 µM·h	1.9 h					O=CN(O)C(CS(=O)(=O)c1ccc(Oc2ccc(OC(F)(F)F)cc2)cc1)C(CO)CO (configuration not stated)
11 nM	301 nM	> 5000 nM							O=C(C[C@H](CSc1ccccc1)C(=O)O)c1ccc(-c2ccc(Cl)cc2)cc1 [TANOMASTAT]
1.3 nM	2 nM	820 nM	8 µM·h						CC1(C)NC(=O)N(CC(CS(=O)(=O)c2ccc(Oc3ccc(OC(F)(F)F)cc3)cc2)N(O)C=O)C1=O (configuration not stated)
1.9 nM	1.1 nM	> 50000 nM	21 µM·h	19.5 h					C[C@@H]1OC(C)(C)OC1[C@@H](CS(=O)(=O)c1ccc(Oc2ccc(OC(F)(F)F)cc2)cc1)N(O)C=O (some centres not stated)
0.91 nM	1.4 nM	9900 nM	11 µM·h						Cn1ccc(=O)n(CC(CS(=O)(=O)c2ccc(Oc3ccc(OC(F)(F)F)cc3)cc2)N(O)C=O)c1=O (configuration not stated)
